According to ChEMBL document CHEMBL4673214, “Synthesis and antibacterial bioactivities of cationic deacetyl linezolid amphiphiles” (Eur J Med Chem, 2018):
Converted amounts (≈) assume the structure as drawn. The source made the active and inactive calls. The rule behind the calls is not given here.

How the values were obtained:
[1] = test system: Enterobacteriaceae; test: Antibacterial activity against NDM1 producing carbapenem-resistant Enterobacteriaceae clinical isolate 3 assessed as reduction in bacterial growth incubated for 16 to 20 hrs by CLSI-based broth microdilution method; type: functional; settings: time 16-20 hrs
Procedure, shortened: (§1)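 Clinical isolates tested by broth microdilution in cation-adjusted Mueller-Hinton broth. Cultures grown 4-6 h (~10^8 CFU/mL) were diluted to ~10^6 CFU/mL and mixed 1:1 with compound serial dilutions made from 256 down to 0.5 µg/mL (pre-mixing). Plates held at 37 °C for 16-20 h, then read for growth. Each concentration run in duplicate, whole experiment at least twice.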

[2] = test system: Enterobacteriaceae; test: Antibacterial activity against NDM1 producing carbapenem-resistant Enterobacteriaceae clinical isolate 4 assessed as reduction in bacterial growth incubated for 16 to 20 hrs by CLSI-based broth microdilution method; type: functional; settings: time 16-20 hrs; procedure, shortened: as §1
[3] = test system: Salmonella enterica; test: Antibacterial activity against Salmonella enterica ATCC 8387 assessed as reduction in bacterial growth incubated for 16 to 20 hrs by CLSI-based broth microdilution method; type: functional; settings: time 16-20 hrs
Procedure, shortened: (§2)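 Broth microdilution following CLSI, in cation-adjusted Mueller-Hinton broth. Inoculum from a 4-6 h culture (~10^8 CFU/mL), diluted to ~10^6 CFU/mL. Water stocks were serially diluted in MHB (256 to 0.5 µg/mL) and mixed 1:1 with the inoculum. Plates ran 16-20 h at 37 °C. MIC was read visually. Each concentration was tested in duplicate, and the experiment was repeated at least twice.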

[4] = test system: Enterobacteriaceae; test: Antibacterial activity against NDM1 producing carbapenem-resistant Enterobacteriaceae clinical isolate 8 assessed as reduction in bacterial growth incubated for 16 to 20 hrs by CLSI-based broth microdilution method; type: functional; settings: time 16-20 hrs; procedure, shortened: as §1
[5] = test system: Staphylococcus aureus; test: Antibacterial activity against methicillin-resistant Staphylococcus aureus clinical isolate 1 assessed as reduction in bacterial growth incubated for 16 to 20 hrs by CLSI-based broth microdilution method; type: functional; settings: time 16-20 hrs; procedure, shortened: as §1
[6] = test system: Enterobacteriaceae; test: Antibacterial activity against NDM1 producing carbapenem-resistant Enterobacteriaceae clinical isolate 6 assessed as reduction in bacterial growth incubated for 16 to 20 hrs by CLSI-based broth microdilution method; type: functional; settings: time 16-20 hrs; procedure, shortened: as §1
[7] = test system: Cell membrane; test: Induction of outer membrane permeabilization in Escherichia coli ATCC 25922 at 20 ug/ml measured for 12 mins by NPN dye based fluorescence assay; settings: dose 20.0 µg/ml
Procedure, shortened: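 Mid-log E. coli in HEPES/glucose/KCl at ~10^8 CFU/mL was preincubated 40 min with N-phenylnaphthylamine (10 µM stock). Fluorescence (ex 350/em 420 nm) was read for an 8 min baseline, then every 2 min for 12 min after compound at 20 µg/mL final. Water served as control.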

[8] = test system: Staphylococcus aureus; test: Antibacterial activity against Staphylococcus aureus ATCC 29213 assessed as reduction in bacterial growth incubated for 16 to 20 hrs by CLSI-based broth microdilution method; type: functional; settings: time 16-20 hrs; procedure, shortened: as §2
[9] = test system: Enterobacteriaceae; test: Antibacterial activity against NDM1 producing carbapenem-resistant Enterobacteriaceae clinical isolate 2 assessed as reduction in bacterial growth incubated for 16 to 20 hrs by CLSI-based broth microdilution method; type: functional; settings: time 16-20 hrs; procedure, shortened: as §1
[10] = test system: Enterobacteriaceae; test: Antibacterial activity against NDM1 producing carbapenem-resistant Enterobacteriaceae clinical isolate 1 assessed as reduction in bacterial growth incubated for 16 to 20 hrs by CLSI-based broth microdilution method; type: functional; settings: time 16-20 hrs; procedure, shortened: as §1
[11] = test system: Staphylococcus aureus; test: Antibiofilm activity against 24 hrs preformed biofilm of Staphylococcus aureus ATCC 29213 assessed as biofilm viability at 32 ug/ml incubated for 24 hrs by crystal violet staining analysis (reference value: 18.9 1og10CFU); type: functional; settings: dose 32 µg/ml
[12] = test system: Staphylococcus aureus; test: Antibiofilm activity against Staphylococcus aureus ATCC 29213 assessed as inhibition of biofilm formation incubated for 24 hrs by crystal violet staining assay; type: functional
Procedure, shortened: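 Twofold serial dilutions in MHB received 1:1000-diluted exponential-phase bacteria and were incubated 24 h at 37 °C. Wells were rinsed, stained with 0.1% crystal violet for 10 min and dissolved in ethanol, and OD540 was read. MBIC80 was the concentration inhibiting 80% of biofilm formation versus untreated wells, taken from dose-response curves.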

[13] = test system: Staphylococcus aureus; test: Antibacterial activity against methicillin-resistant Staphylococcus aureus assessed as reduction in bacterial growth following incubation in 50% MHB medium and 50% serum and meaured after incubation with compound for 20 to 24 hrs by agar plate method; type: functional; settings: time 20-24 hrs
Procedure, shortened: (§3)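 Sheep plasma obtained by centrifuging defibrinated blood at 3500 rpm for 10 min; serum isolated in serum tubes. MRSA at 10^5 CFU/mL in 50% MHB plus 50% serum, plasma or blood, or in MHB alone. Compound dilutions (512 to 4 µg/mL, pre-mixing) added 50 µL to 150 µL bacteria, 37 °C for 20-24 h. Then 20 µL plated on MHA, 37 °C 20-24 h; MBC taken as no colonies. Two repeats.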

[14] = test system: Escherichia coli; test: Bactericidal activity against early exponential phase of Escherichia coli ATCC 25922 at 4X MIC measured after 2 to 6 hrs hrs by time-kill kinetic assay; type: functional, organism-based; settings: time 2-6 hrs
Procedure, shortened: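 An overnight culture was diluted 1:10,000 in MHB and shaken at 225 rpm and 37 °C for 2 h (early exponential phase), then exposed to compound. Samples taken at intervals were centrifuged, resuspended in PBS, plated as tenfold dilutions on MHA and incubated overnight at 37 °C. CFU/mL were counted. Biological replicates were run.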

[15] = test system: Staphylococcus aureus; test: Antibiofilm activity against 24 hrs preformed biofilm of Staphylococcus aureus ATCC 29213 assessed as biofilm viability at 2 ug/ml incubated for 24 hrs by crystal violet staining analysis (reference value: 18.9 1og10CFU); type: functional; settings: dose 2 µg/ml
[16] = test system: Staphylococcus aureus; test: Antibiofilm activity against 24 hrs preformed biofilm of Staphylococcus aureus ATCC 29213 assessed as biofilm viability at 4 ug/ml incubated for 24 hrs by crystal violet staining analysis (reference value: 18.9 1og10CFU); type: functional; settings: dose 4 µg/ml
[17] = test system: Staphylococcus aureus; test: Antibacterial activity against methicillin-resistant Staphylococcus aureus assessed as reduction in bacterial growth following incubation in MHB medium and meaured after incubation with compound for 20 to 24 hrs by agar plate method; type: functional; settings: time 20-24 hrs; procedure, shortened: as §3
[18] = test system: Escherichia coli; test: Antibiofilm activity against 72 hrs preformed biofilm of Escherichia coli ATCC 25922 assessed as biofilm viability at 64 ug/ml incubated for 24 hrs by […] (reference value: 16.1 log10CFU); type: functional; settings: dose 64 µg/ml
Procedure, shortened: (§4)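 E. coli from mid-log phase was diluted to ~10^5 CFU/mL in M9 medium with 0.02% casamino acids and 0.5% glycerol and formed biofilm without shaking for 72 h. Wells were PBS-washed, then treated with 2-128 µg/mL for 24 h at 37 °C; medium-only wells served as control. Cells were released with trypsin-EDTA and plated as tenfold dilutions. Viability was given as log10 CFU/well.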

[19] = test system: Escherichia coli; test: Antibiofilm activity against 72 hrs preformed biofilm of Escherichia coli ATCC 25922 assessed as biofilm viability at 2 ug/ml incubated for 24 hrs by […] (reference value: 16.1 log10CFU); type: functional; settings: dose 2 µg/ml; procedure, shortened: as §4
[20] = test system: Escherichia coli; test: Antibiofilm activity against 24 hrs preformed biofilm of Escherichia coli ATCC 25922 assessed as eradication of preformed biofilm incubated for 24 hrs by crystal violet staining assay; type: functional
[21] = test system: Escherichia coli; test: Antibiofilm activity against 72 hrs preformed biofilm of Escherichia coli ATCC 25922 assessed as biofilm viability at 32 ug/ml incubated for 24 hrs by […] (reference value: 16.1 log10CFU); type: functional; settings: dose 32 µg/ml; procedure, shortened: as §4

SMILES | MIC [1] [µg/mL] | MIC [2] [µg/mL] | MIC [3] [µg/mL] | MIC [4] [µg/mL] | MIC [5] [µg/mL] | MIC [6] [µg/mL] | Activity [7] | MIC [8] [µg/mL] | MIC [9] [µg/mL] | MIC [10] [µg/mL] | further results
C[C@@H](O)[C@H]1C(=O)N2C(C(=O)O)=C(S[C@@H]3CN[C@H](C(=O)N(C)C)C3)[C@H](C)[C@H]12 [MEROPENEM] | 64 (≈ 167 µM) | 64 (≈ 167 µM) | < 0.125 | > 64 | 64 (≈ 167 µM) | 2 (≈ 5.22 µM) | inactive | 0.125 (≈ 0.326 µM) | 16 (≈ 41.7 µM) | 32 (≈ 83.4 µM) | –
CCCCCCCCCCCN(C[C@H]1CN(c2ccc(N3CCOCC3)c(F)c2)C(=O)O1)C(=O)[C@@H](N)CCCCN.Cl.Cl | 16 | 16 | 16 | 16 | 4 | 16 | inactive | 2 | > 64 | > 64 | Activity [11]: 7.5 log10CFU; MBIC80 [12]: 25.9 µg/mL; MBIC90 [12]: 34.1 µg/mL; MBC [13]: > 128 µg/mL; Activity [14]: Active; Activity [15]: 13.9 log10CFU; Activity [16]: 12.9 log10CFU; MBC [17]: 128 µg/mL; Activity [18]: 6 log10CFU; Activity [19]: 10.2 log10CFU; MBEC [20]: 128 µg/mL; MBEC80 [20]: 112.8 µg/mL; MBEC90 [20]: 120.3 µg/mL; Activity [21]: 6.1 log10CFU
